Data: ChEMBL document CHEMBL3868601, “Functional 1,3a,6a-triazapentalene scaffold: Design of fluorescent probes for kinesin spindle protein (KSP)” (Bioorg Med Chem Lett, 2016)
The source made the active and inactive calls. The calls are words filed in the database; no cut-off is given here.

How the values were obtained:
[1] = molecular target: T1, Kinesin-like protein KIF11 (Homo sapiens, UniProt P52732); assay: Inhibition of microtubule-stimulated kinesin spindle protein motor domain (unknown origin) ATPase activity preincubated for 20 mins followed by ATP addition measured after 15 mins by kinase-glo based luciferase reporter gene assay
T1 sequence (P52732 whole entry): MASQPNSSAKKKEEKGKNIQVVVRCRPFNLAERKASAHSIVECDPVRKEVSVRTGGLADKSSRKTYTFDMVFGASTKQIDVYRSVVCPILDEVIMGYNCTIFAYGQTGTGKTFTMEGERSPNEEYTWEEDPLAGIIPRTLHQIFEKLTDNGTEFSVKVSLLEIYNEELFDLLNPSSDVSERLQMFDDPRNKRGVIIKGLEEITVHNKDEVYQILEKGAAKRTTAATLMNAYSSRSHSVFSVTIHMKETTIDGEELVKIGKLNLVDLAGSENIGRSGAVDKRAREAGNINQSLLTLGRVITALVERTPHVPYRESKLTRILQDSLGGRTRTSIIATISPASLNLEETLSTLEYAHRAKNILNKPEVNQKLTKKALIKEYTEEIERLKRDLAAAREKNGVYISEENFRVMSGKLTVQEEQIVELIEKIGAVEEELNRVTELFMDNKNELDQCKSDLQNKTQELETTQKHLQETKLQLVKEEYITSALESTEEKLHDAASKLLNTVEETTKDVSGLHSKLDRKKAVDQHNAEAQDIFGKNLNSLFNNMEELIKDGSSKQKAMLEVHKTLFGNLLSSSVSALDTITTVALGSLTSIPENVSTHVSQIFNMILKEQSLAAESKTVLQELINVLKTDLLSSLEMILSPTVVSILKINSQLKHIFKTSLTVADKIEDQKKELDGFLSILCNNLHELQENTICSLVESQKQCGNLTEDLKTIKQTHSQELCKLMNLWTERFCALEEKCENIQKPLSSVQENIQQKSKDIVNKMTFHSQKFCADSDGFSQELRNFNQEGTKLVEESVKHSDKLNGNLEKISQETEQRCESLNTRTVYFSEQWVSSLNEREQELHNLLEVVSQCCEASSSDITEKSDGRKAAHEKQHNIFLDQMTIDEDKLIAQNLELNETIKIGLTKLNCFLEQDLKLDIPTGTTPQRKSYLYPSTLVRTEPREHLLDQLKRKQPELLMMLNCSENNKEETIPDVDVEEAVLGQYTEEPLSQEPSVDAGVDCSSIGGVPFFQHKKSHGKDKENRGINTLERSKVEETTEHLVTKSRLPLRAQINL
Outline: (§1)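 Inhibition of microtubule-activated KSP ATPase activity was measured in vitro. IC50 values come from three independent experiments. Percent inhibition was also measured at 20 µM.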

[2] = Growth inhibition of human HeLa cells after 72 hrs by MTS assay; type: functional
Outline: (§2)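 Proliferation of HeLa and A549 cells was measured by MTS assay. GI50 values, or percent growth inhibition at a single concentration (30 µM), come from at least three independent experiments.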

[3] = Growth inhibition of human A549 cells after 72 hrs by MTS assay; type: functional; details: A549, 72 h; outline: as §2
[4] = Solubility of the compound in DMEM medium at >50 uM by microscopic analysis; type: physicochemical
Outline: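 During the 4 h mitotic assay in synchronized HeLa cells, the culture medium was inspected by microscopy for deposits of insoluble compound across the tested concentrations.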

[5] = molecular target: T2, Kinesin-like protein KIF11 (Homo sapiens) (UniProt P52732); assay: Inhibition of hmAG1-fused kinesin spindle protein (unknown origin) ATPase activity expressed in human HeLa cells assessed as accumulation of mitotic cells after 4 hrs by DAPI staining based fluorescence microscopy; type: cell-based
T2 sequence (whole entry): T1 sequence (P52732 whole entry)
Outline: (§3)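 Synchronized HeLa cells were given compound as they entered M phase and cultured 4 h at 37 °C. Cells were fixed and immunostained for α-tubulin and KSP, with DAPI for chromosomes. The relative mitotic index was averaged over two independent experiments. Mitotic phenotypes, such as prometaphase with monopolar spindles, were scored as a percentage of mitotic cells.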

[6] = molecular target: T2, Kinesin-like protein KIF11 (Homo sapiens); assay: Inhibition of hmAG1-fused kinesin spindle protein (unknown origin) ATPase activity expressed in human HeLa cells assessed as prometaphase with monopolar spindles at 40 uM after 4 hrs by DAPI staining based fluorescence microscopy relative to control; type: cell-based; outline: as §3
[7] = Drug uptake in cytoplasm of human HeLa cells expressing hmAG1-conjugated alpha-tubulin at 20 uM after 20 mins by fluorescence microscopic analysis; type: ADME, cell-based
Outline: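 Live HeLa cells expressing hmAG1-conjugated α-tubulin (cytoplasm marker) or histone H2B (nucleus marker) were incubated with 20 µM probe for 20 min at 37 °C. Probe localization was imaged by live-cell fluorescence microscopy.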

[8] = Drug uptake in monoastral mitotic human HeLa cells expressing N-terminal hmAG1-tagged recombinant fluorescent KSP at 40 uM after 20 mins by fluorescence microscopic analysis; type: ADME, cell-based
Outline: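 HeLa cells stably expressing KSP fused at its N-terminus to hmAG1 were treated in mitosis with 40 µM probe for 20 min at 37 °C. Live-cell fluorescence microscopy compared probe signal with the fluorescent KSP signal in monoastral mitotic cells.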

[9] = molecular target: T2, Kinesin-like protein KIF11 (Homo sapiens); assay: Inhibition of hmAG1-fused kinesin spindle protein (unknown origin) ATPase activity expressed in human HeLa cells assessed as irregular accumulation of KSP in central region of mitotic cells at 40 uM after 4 hrs by DAPI staining based fluorescence microscopy; type: cell-based
[10] = Drug uptake in human HeLa cells at G2 phase expressing N-terminal hmAG1-tagged recombinant fluorescent KSP at 20 uM after 20 mins by fluorescence microscopic analysis
[11] = Drug uptake in human HeLa cells at early mitotic phase expressing N-terminal hmAG1-tagged recombinant fluorescent KSP at 20 uM after 20 mins by fluorescence microscopic analysis
[12] = molecular target: T2, Kinesin-like protein KIF11 (Homo sapiens); assay: Inhibition of microtubule-stimulated kinesin spindle protein motor domain (unknown origin) ATPase activity at 20 uM preincubated for 20 mins followed by ATP addition measured after 15 mins by kinase-glo based luciferase reporter gene assay; outline: as §1
[13] = Growth inhibition of human A549 cells at 30 uM after 72 hrs by MTS assay; type: functional; details: A549, 72 h, read-out: GI; outline: as §2

IC50 [1] [µM] | solubility [4] | inhibition [5] | inhibition [6] [%] | Drug uptake [7] | Drug uptake [8] | inhibition [9] | Drug uptake [10] | Drug uptake [11] | inhibition [12] [%] | Structure (SMILES) | GI50 [2] [µM] | GI50 [3] [µM] | inhibition of growth at 30 µM [13] [%]
6.8 | Insoluble | Dose-dependent effect | 63 | Active | Active | Active | Active | Active | – | FC(F)(F)c1ccc(-c2ccc(-c3cn4ccc[n+]4[n-]3)cc2)cc1 | 19 | 22 | –
> 20 | – | – | – | – | – | – | – | – | 34 | FC(F)(F)c1ccc(-c2cn3ccc[n+]3[n-]2)cc1 | 25 | > 30 | 6
